For assay [1], the system named is Tumor Cell line. Description: LC50 was measured In vitro as the ratio of the mean activity for all non-CNS tumor cell lines over the mean activity of the CNS tumor subpanel (eight cell lines). The class given is functional, Homo sapiens. The method, boiled down:
(§1)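 Same PG dose-response panel. LC50 (μM) is averaged separately over the non-CNS lines (ca. 40-50 lines) and the CNS subpanel (eight lines). The ratio is the non-CNS mean divided by the CNS mean.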

The test system of assay [2] is Tumor Cell line. Kind of assay: TGI was measured In vitro as the ratio of the mean activity for all non-CNS tumor cell lines over the mean activity of the CNS tumor subpanel (eight cell lines). The class given is functional, Homo sapiens. The method, boiled down: (§2)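 Ratio of the mean activity (μM) over all non-CNS tumour cell lines (ca. 40-50 lines) to the mean activity (μM) of the CNS subpanel (eight lines). Activity was taken from PG vs log concentration curves: GI50 at PG +50%, TGI at PG 0%.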

Assay [3] relates to Tumor Cell line. Description: GI50 was measured In vitro as the ratio of the mean activity for all non-CNS tumor cell lines over the mean activity of the CNS tumor subpanel (eight cell lines). The assay is classed as functional, Homo sapiens. The method, boiled down: as §2
For assay [4], the system named is Tumor Cell line. Kind of assay: LC50 was given In vitro as -50% percent growth (PG), measured as concentration of compound required to inhibit disease oriented human tumor cell line panels; Value ranges from 4.68-100. The conditions noted are these: read-out: LC50 (the source's name). The assay is classed as functional. The method, boiled down: (§3)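 Human tumor cell line panel tested in vitro. Percent growth (PG) plotted against log drug concentration to give dose-response curves. LC50 is the concentration where PG equals -50%; GI50 and TGI are taken at +50% and 0%. Values are means across the full panel, with values beyond the tested limits (> or <) included in the mean.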

The subject of assay [5] is Tumor Cell line. Kind of assay: TGI was given In vitro as 0% percent growth (PG), measured as concentration of compound required to inhibit disease oriented human tumor cell line panels; Value ranges from 0.68->100. The assay is classed as functional. The method, boiled down:
(§4)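 Human tumour cell line panel; percent growth plotted against log drug concentration to give dose-response curves. GI50 is the concentration giving PG +50%, and TGI the concentration giving PG 0%. Values are mean inhibitory concentrations over the entire panel. PG values at either limit (> or <) are included in the mean.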

Assay [6] deals with Tumor Cell line. Kind of assay: LC50 was given In vitro as -50% percent growth (PG), measured as concentration of compound required to inhibit disease oriented human tumor cell line panels; Value ranges from 3.02->100. The conditions noted are these: read-out: LC50 (the source's name). The class given is functional.
Assay [7] relates to Tumor Cell line. Description: GI50 was given In vitro as +50% percent growth (PG), measured as concentration of compound required to inhibit disease oriented human tumor cell line panels; Value ranges from 0.060->100. The class given is functional.
Assay [8] deals with Tumor Cell line. Description: GI50 was given In vitro as +50% percent growth (PG), measured as concentration of compound required to inhibit disease oriented human tumor cell line panels; Value ranges from 0.23-29.5. The class given is functional. The method, boiled down:
as §4

Assay [9] has as its system Tumor Cell line. Description: LC50 was given In vitro as -50% percent growth (PG), measured as concentration of compound required to inhibit disease oriented human tumor cell line panels; Value ranges from 67.61->100. The class given is functional. The conditions noted are these: read-out: LC50 (the source's name). The method, boiled down: as §3
The subject of assay [10] is Tumor Cell line. Kind of assay: LC50 was given In vitro as -50% percent growth (PG), measured as concentration of compound required to inhibit disease oriented human tumor cell line panels; Value ranges from 12.30->100. The conditions noted are these: read-out: LC50 (the source's name). The assay is classed as functional. The method, boiled down: as §3
The test system of assay [11] is Tumor Cell line. Kind of assay: GI50 was given In vitro as +50% percent growth (PG), measured as concentration of compound required to inhibit disease oriented human tumor cell line panels; Value ranges from 0.62-2.95. The assay is classed as functional. The method, boiled down: as §4
For assay [12], the system named is Tumor Cell line. Description: TGI was given In vitro as 0% percent growth (PG), measured as concentration of compound required to inhibit disease oriented human tumor cell line panels; Value ranges from 0.06->100. The assay is classed as functional.
The subject of assay [13] is Tumor Cell line. Description: GI50 was given In vitro as +50% percent growth (PG), measured as concentration of compound required to inhibit disease oriented human tumor cell line panels;Value ranges from 0.06->100. The assay is classed as functional.
Assay [14] has as its system Tumor Cell line. Description: LC50 was given In vitro as -50% percent growth (PG), measured as concentration of compound required to inhibit disease oriented human tumor cell line panels; Value ranges from 5.25->100. The class given is functional. The conditions noted are these: read-out: LC50 (the source's name). The method, boiled down: as §3
The test system of assay [15] is Tumor Cell line. Kind of assay: TGI was given in vitro as 0% percent growth (PG), measured as concentration of compound required to inhibit disease oriented human tumor cell line panels; Value ranges from 2.95-54.95. The assay is classed as functional. The method, boiled down:
as §4

Assay [16] deals with Tumor Cell line. Kind of assay: LC50 was given in vitro as -50% percent growth (PG), measured as concentration of compound required to inhibit disease oriented human tumor cell line panels; Value ranges from 5.50->100. The assay is classed as functional. The conditions noted are these: read-out: LC50 (the source's name). The method, boiled down:
as §3

Assay [17] in a line: GI50 was measured in vitro as the ratio of the mean activity for all non-CNS tumor cell lines over the mean activity of the CNS tumor subpanel (eight cell lines). The class given is functional. The method, boiled down: as §2
Assay [18] relates to Tumor Cell line. Description: GI50 was given in vitro as +50% percent growth (PG), measured as concentration of compound required to inhibit disease oriented human tumor cell line panels; Value ranges from 1.58-11.22. The class given is functional. The method, boiled down: as §4
A short description of assay [19]: LC50 was measured in vitro as the ratio of the mean activity for all non-CNS tumor cell lines over the mean activity of the CNS tumor subpanel (eight cell lines). The class given is functional. The method, boiled down:
as §1

Assay [20] can be described thus: TGI was measured in vitro as the ratio of the mean activity for all non-CNS tumor cell lines over the mean activity of the CNS tumor subpanel (eight cell lines). The assay is classed as functional. The method, boiled down: as §2
Assay [21] concerns Tumor Cell line. Kind of assay: GI50 was given In vitro as +50% percent growth (PG), measured as concentration of compound required to inhibit disease oriented human tumor cell line panels; Value ranges from 0.51-12.88. The class given is functional. The method, boiled down:
as §4

Assay [22] has as its system Tumor Cell line. Kind of assay: LC50 was given In vitro as -50% percent growth (PG), measured as concentration of compound required to inhibit disease oriented human tumor cell line panels; Value ranges from 22.91->55. The class given is functional. The conditions noted are these: read-out: LC50 (the source's name). The method, boiled down:
as §3

The test system of assay [23] is Tumor Cell line. Kind of assay: TGI was given In vitro as 0% percent growth (PG), measured as concentration of compound required to inhibit disease oriented human tumor cell line panels. The assay is classed as functional. The method, boiled down:
as §4

In assay [24] the test system is Tumor Cell line. Kind of assay: LC50 was given In vitro as -50% percent growth (PG), measured as concentration of compound required to inhibit disease oriented human tumor cell line panels. The class given is functional. The conditions noted are these: read-out: LC50 (the source's name). The method, boiled down: as §3
The subject of assay [25] is Tumor Cell line. Description: GI50 was given In vitro as +50% percent growth (PG), measured as concentration of compound required to inhibit disease oriented human tumor cell line panels. The assay is classed as functional. The method, boiled down: as §4
In assay [26] the test system is Tumor Cell line. Kind of assay: TGI was given In vitro as 0% percent growth (PG), measured as concentration of compound required to inhibit disease oriented human tumor cell line panels; Value ranges from 0.30->100. The assay is classed as functional.
For assay [27], the system named is Tumor Cell line. Description: GI50 was given In vitro as +50% percent growth (PG), measured as concentration of compound required to inhibit disease oriented human tumor cell line panels; Value ranges from 0.02->100. The assay is classed as functional. The method, boiled down:
as §4

In assay [28] the test system is Tumor Cell line. Kind of assay: LC50 was given In vitro as -50% percent growth (PG), measured as concentration of compound required to inhibit disease oriented human tumor cell line panels; Value ranges from 1.20->100. The class given is functional. The conditions noted are these: read-out: LC50 (the source's name).

As for `CCOc1ccc2[nH]c3c(C)c4ccncc4c(C)c3c2c1`, the LC50 ratio in the assay on Tumor Cell line [1] was found to be 1.7. Moreover, the TGI ratio with Tumor Cell line [2] is 1.32. Moreover, in the assay on Tumor Cell line [3], the GI50 ratio worked out at 0.89. In addition, in the assay on Tumor Cell line [4], the CC50 is greater than 8.32 µM.

`CCOc1ccc2[nH]c3c(C)c4cc[n+](C)cc4c(C)c3c2c1.[I-]`: the TGI (in general, the concentration at which net growth stops) in the assay with Tumor Cell line [5] is greater than 12 µM. Moreover, in the assay with Tumor Cell line [6], the CC50 is greater than 55 µM. In addition, the GI50 (usually the concentration that inhibits growth by half) in the assay on Tumor Cell line [7] was greater than 1.17 µM. Further, the TGI ratio in the assay on Tumor Cell line [2] was 9.54. For the same molecule, in the assay with Tumor Cell line [3], the GI50 ratio turned out to be 7.9.

Consider `CC(=O)[O-].Cc1c2cc[n+](C)cc2c(C)c2c1[nH]c1ccc(Oc3ccccc3)cc12`, for which the TGI ratio in the assay on Tumor Cell line [2] was determined as 3.06. Moreover, the GI50 ratio in the assay on Tumor Cell line [3] was 3.48. Moreover, in the assay with Tumor Cell line [8], growth was halved (GI50) at 1.82 µM. For the same molecule, the CC50 in the assay with Tumor Cell line [9] was greater than 97.7 µM.

Consider `Cc1c2cc[n+](C)cc2c(C)c2c1[nH]c1ccc(OCC(F)(F)F)cc12.[I-]`, for which the CC50 in the assay with Tumor Cell line [10] is greater than 79.4 µM. Further, the TGI ratio in the assay with Tumor Cell line [2] was determined as 9.11. For the same molecule, the GI50 ratio with Tumor Cell line [3] is 6.26. In the assay with Tumor Cell line [11], this molecule returned a GI50 of 1.58 µM.

In turn, `Cc1c2cc[n+](C)cc2c(C)c2c1[nH]c1ccc(OC(C)C)cc12.[I-]` registered a TGI in the assay with Tumor Cell line [12] greater than 13.2 µM. Also, in the assay on Tumor Cell line [2], the TGI ratio was found to be 6.49. Further, the GI50 ratio in the assay with Tumor Cell line [3] is 8.35. In the assay with Tumor Cell line [13], this molecule displayed a GI50 greater than 1.62 µM. Moreover, the CC50 in the assay on Tumor Cell line [14] is greater than 58.9 µM.

`Cc1c2ccncc2c(C)c2c1[nH]c1ccc(OC(C)(C)C)cc12`: the TGI in the assay on Tumor Cell line [15] came to 7.24 µM. In addition, the CC50 in the assay with Tumor Cell line [16] is greater than 32.4 µM. Moreover, the GI50 ratio in assay [17] stood at 1.1. This molecule also gave a GI50 in the assay with Tumor Cell line [18] of 2.57 µM. Besides, in assay [19], the LC50 ratio came out at 0.98 µM. In addition, in [20], the TGI ratio came to 1.17.

In the assay on Tumor Cell line [21], `Cc1c2cc[n+](C)cc2c(C)c2c1[nH]c1ccc(O)c(OCC(F)(F)F)c12.[I-]` displayed a GI50 of 2.24 µM. Besides, the LC50 ratio in the assay on Tumor Cell line [1] is 1.35. Also, the TGI ratio in the assay on Tumor Cell line [2] came to 3.89. For the same molecule, the GI50 ratio in the assay on Tumor Cell line [3] worked out at 5.65. Besides, in the assay on Tumor Cell line [22], the CC50 was greater than 50.1 µM.

Consider `CC(=O)[O-].Cc1c2cc[n+](C)cc2c(C)c2c1[nH]c1ccc(OC(C)(C)C)cc12`, for which the TGI with Tumor Cell line [23] is greater than 100 µM. In addition, in the assay with Tumor Cell line [2], the TGI ratio was 1. Besides, in the assay on Tumor Cell line [3], the GI50 ratio was 1. Also, the CC50 in the assay with Tumor Cell line [24] is greater than 100 µM. Further, in the assay on Tumor Cell line [25], the GI50 is greater than 100 µM.

For `CC(=O)[O-].COc1ccc2[nH]c3c(C)c4cc[n+](C)cc4c(C)c3c2c1`, in the assay with Tumor Cell line [26], the TGI is greater than 14.8 µM. This molecule also returned a GI50 with Tumor Cell line [27] greater than 1.86 µM. For the same molecule, the TGI ratio in the assay on Tumor Cell line [2] was 33.9. Moreover, the GI50 ratio in the assay with Tumor Cell line [3] turned out to be 16.7. Also, in the assay with Tumor Cell line [28], the CC50 is greater than 49 µM.

These data come from ChEMBL document CHEMBL1127554, “Design, synthesis, and study of 9-substituted ellipticine and 2-methylellipticinium analogues as potential CNS-selective antitumor agents” (1994).
